Data as given in ChEMBL document CHEMBL5352422, “Development of l-Dopa-containing diketopiperazines as blood-brain barrier shuttle” (Eur J Med Chem, 2022).
The source made the active and inactive calls.

Key:
PC-12 [1] = assay: Upregulation of GR expression in MPP+ induced rat PC-12 cells at 100 nM pretreated with compound for 24 hrs followed by MPP+ stimulation and measured after 6 hrs; assay type: functional, cell-based; details: time 30.0 hrs
Summary of the method: (§1)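 PC12 cells pretreated 24 h with compound, then exposed to 25 μM MPP+ for 6 h. mRNA quantified by real-time PCR (95 °C 3 min, then 40 cycles of 95 °C 10 s and 62 °C 30 s), samples in triplicate. Values normalized to β-actin, expressed as 2^-ΔΔCt with untreated cells set to 1.0. n = 3.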

PC-12 [2] = assay: Upregulation of GCLM expression in MPP+ induced rat PC-12 cells at 100 nM pretreated with compound for 24 hrs followed by MPP+ stimulation and measured after 6 hrs; assay type: functional, cell-based; details: time 30.0 hrs; summary of the method: as §1
[3] = target: T1, Nuclear factor erythroid 2-related factor 2 (Rattus norvegicus) (UniProt O54968); assay: Induction of MPP+ induced Nrf2 nuclear translocation in rat PC12 cells at 100 nM incubated for 24 hrs by Western blot analysis; assay type: cell-based; details: PC-12, filed as activator
T1 sequence (whole entry): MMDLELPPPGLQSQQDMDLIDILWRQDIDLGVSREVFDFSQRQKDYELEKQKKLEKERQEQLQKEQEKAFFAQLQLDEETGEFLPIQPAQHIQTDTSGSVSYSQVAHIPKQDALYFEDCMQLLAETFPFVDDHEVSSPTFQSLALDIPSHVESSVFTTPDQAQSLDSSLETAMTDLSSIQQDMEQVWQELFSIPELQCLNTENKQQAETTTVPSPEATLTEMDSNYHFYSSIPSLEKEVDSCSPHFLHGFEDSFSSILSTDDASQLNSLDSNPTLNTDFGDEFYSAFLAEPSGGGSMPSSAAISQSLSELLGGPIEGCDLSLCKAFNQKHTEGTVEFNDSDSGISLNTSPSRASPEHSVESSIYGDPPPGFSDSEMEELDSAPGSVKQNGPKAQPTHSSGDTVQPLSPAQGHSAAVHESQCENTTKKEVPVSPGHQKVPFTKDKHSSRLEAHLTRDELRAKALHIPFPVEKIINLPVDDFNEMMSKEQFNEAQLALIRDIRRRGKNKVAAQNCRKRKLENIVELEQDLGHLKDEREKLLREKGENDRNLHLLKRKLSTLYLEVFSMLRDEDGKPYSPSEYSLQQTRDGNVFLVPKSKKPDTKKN
Summary of the method: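 PC12 cells were incubated 24 h with MPP+ (25 μM) with or without compound (100 nM). Nuclear extracts (30 μg) were run on 10% SDS-PAGE and immunoblotted for Nrf2, with histone H3 as nuclear marker and ECL detection.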

PC-12 [4] = assay: Upregulation of GSTA-2 expression in MPP+ induced rat PC-12 cells at 100 nM pretreated with compound for 24 hrs followed by MPP+ stimulation and measured after 6 hrs; assay type: functional, cell-based; details: time 30.0 hrs; summary of the method: as §1

Measured: Activity

C#CCSC[C@H]1NC(=O)[C@H](Cc2ccc(OC(C)=O)c(OC(C)=O)c2)NC1=O
active: PC-12 [1] | PC-12 [2] | [3] | PC-12 [4]
